L major viab: Leishmania major promastigote growth inhibition, primary screen. AID 1063, 2008. 9% of 200,000 active. Leishmania major promastigotes, resazurin fluorescence viability. inhibition, % at 10 µM; in the data active means inhibition above about 50%;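 further: promastigotes grown with compound for 44 hours at 28 °C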
S1P4 antagonist: S1P4 receptor antagonists, primary screen, cell-based | 0.26% of 220,000 active | Sphingosine 1-phosphate receptor 4 (Homo sapiens), O95977 | AID 1510, 2009 | inhibition, % at 4.98 µM | S1P4-expressing cells, antagonist mode, reporter read-out; in the data active means inhibition above about 29%;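 further: 0% = wells stimulated with agonist and 100% = vehicle wells without agonist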
S1P3 antag: S1P3 receptor antagonists, primary screen, cell-based; CHO S1P3 NFAT-BLA reporter, FRET fluorescence, antagonist mode; inhibition, % at 4.98 µM; 0.27% of 170,000 active; AID 485, 2006;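 active means inhibition above the plate cutoff, the mean inhibition of test wells on that plate plus 3 SD, cut at about 28% in these data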;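 further: cells challenged with S1P at its EC80 of 0.8 µM; blue over green emission ratio from cleaved BLA substrate after 4 h stimulation; 0% = S1P-stimulated wells and 100% = unstimulated DMSO-only wells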
Target sequence (Q99500 whole entry, looked up): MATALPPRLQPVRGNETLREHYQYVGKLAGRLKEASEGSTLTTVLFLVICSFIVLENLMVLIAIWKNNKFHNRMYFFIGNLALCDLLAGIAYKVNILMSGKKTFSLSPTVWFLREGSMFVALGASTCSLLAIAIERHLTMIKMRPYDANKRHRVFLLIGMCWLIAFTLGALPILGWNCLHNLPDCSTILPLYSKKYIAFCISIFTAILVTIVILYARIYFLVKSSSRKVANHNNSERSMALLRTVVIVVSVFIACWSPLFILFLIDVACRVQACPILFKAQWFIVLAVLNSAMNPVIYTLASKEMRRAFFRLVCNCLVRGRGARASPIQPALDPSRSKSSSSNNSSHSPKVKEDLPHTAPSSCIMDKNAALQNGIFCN
MDM2 E3 inh: MDM2-luciferase reporter signal enhancers, primary screen, MDM2 E3 ligase inhibitor project, cell-based, luminescence, 1536-well; 0.11% of 210,000 active; cell-based MDM2 ubiquitination luciferase reporter, 2 h; 0 = plate control, 100 = twice control, blank-subtracted; signal enhancement, % at 5 µM; E3 ubiquitin-protein ligase Mdm2 (Homo sapiens), Q00987;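 active means signal enhancement of 30% or more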;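 further: luminescence tracks abundance of the self-degrading MDM2-luciferase fusion protein; higher signal means inhibition of MDM2 E3 ligase activity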
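System: stable MDM2–luciferase fusion reporter cells / Input: 2000 cells seeded into each well / Schedule: 4 h settle plus 2 h compound, 37 °C / Compound: single-point 5 µM / Buffer or medium: cells held in DMEM / Benchmarks: control and blank well means / Evaluation: percent signal gain over controls, blank-subtracted / Measured by: luciferase luminescence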
S1P4 agonist: S1P4 receptor agonists, primary screen, cell-based. activation, % at 4.98 µM. 0.35% of 220,000 active. Sphingosine 1-phosphate receptor 4 (Homo sapiens), O95977. S1P4-expressing cell line, agonist reporter assay; in the data active means activation above about 11%;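 further: 0% = DMSO vehicle and 100% = reference agonist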
The depositor's hits bear a star; x = no result given. This excerpt belongs to a sample that is enriched for hits.

SMILES | L major viab | S1P4 antagonist | S1P3 antag | MDM2 E3 inh | S1P4 agonist
CCN(CC)c1ccc(NC(=O)c2ccc(=O)[nH]c2)cc1S(=O)(=O)Nc1ccccc1OC | 1 | 13 | -19 | -6 | 0
COc1ccc(Cn2c(CCCO)nc3ccccc32)cc1OC | 3 | -3 | x | -14 | -1
CCn1c(=O)n(CC)c2cc(S(=O)(=O)Nc3c(C)cccc3C)ccc21 | 98* | -13 | x | -8 | 0
O=C1c2cccc(Cl)c2C(=O)c2c1cccc2N1CCCC1 | 0 | -4 | x | x | 3
Clc1cccc(OCCN2CCOCC2)c1 | 7 | -32 | -2 | -24 | 2
CC(=O)c1ccccc1NC(=O)Cn1c(=O)cnc2ccccc21 | 58* | -15 | -7 | 4 | 0
Cc1ccc2nc(-c3ccncc3)c(Nc3ccccc3)n2c1 | 97* | -2 | -21 | -3 | -1
COc1ccc(/C=N\NC(=O)c2ccc(=O)[nH]n2)cc1O | -7 | 2 | 2 | -1 | 0
Cc1ccc(OCC(=O)NC(=S)Nc2ccc3c4c(cccc24)CC3)cc1 | -7 | 2 | 3 | 1 | 0
COCC(C)n1c(SCC(=O)NCCC2=CCCCC2)nc2ccccc2c1=O (stereo unspecified) | 92* | 8 | x | -9 | -3
Cc1cc(NC(=O)CN(C)S(=O)(=O)c2cccc(Cl)c2)no1 | 0 | 7 | -19 | -9 | 1
O=C(NC(Cc1ccccc1)C(=O)O)c1ccccc1 (stereo unspecified) | 4 | -31 | -17 | -2 | 1
CC(C)c1ccc(S(=O)(=O)/N=C2/C=C(Sc3ncn[nH]3)C(=O)c3ccccc32)cc1 | 99* | 24 | -29 | 10 | 8
CCOC(=O)Cc1csc(NC(=O)C(NC(=O)C2CCCCC2)C(C)C)n1 (stereo unspecified) | 7 | -30 | -7 | -2 | 1
COC(=O)[C@H](Cc1c[nH]c2ccccc12)NC(=O)Nc1ccccc1OC | x | 9 | -19 | -8 | -2
O=C(/C=C/c1ccccc1)c1ccc2c(c1)OCCCCO2 | 44 | 2 | x | -34 | 0
CCC1SC(CC)C(=O)N(CC(=O)Nc2ccc3c(c2)OCO3)C1=O (stereo unspecified) | -3 | -14 | -8 | -10 | 5
CC(NCc1ccccc1)c1ccccc1O (stereo unspecified) | x | 1 | -8 | -23 | 0
Cc1ccc(CS(=O)(=O)CCC(=O)NCCN2CCCCC2C)cc1 (stereo unspecified) | -4 | -24 | 10 | -21 | 1
COCCCNCCCCOc1ccc(Br)cc1C | 99* | -19 | -2 | 1 | 1
CCOC(=O)N1CCN(S(=O)(=O)c2ccc(C(=O)NNc3nc4c(C)cccc4s3)cc2)CC1 | 1 | 9 | -13 | x | 0
O=C(c1ccc(-c2ccccc2)cc1)N1CCN(c2nc3ccccc3o2)CC1 | -4 | 2 | 53* | -22 | -1
Cc1ccc(C(=O)NCCN2C3=NC[C@H](C(C)C)N3C[C@H]2Cc2ccc(O)cc2)cc1Br | 5 | 2 | -6 | x | 0
Cc1ccc(O)c(C(=O)c2cnc3c(c2)c(-c2ccc(F)cc2)c(C#N)c(=O)n3C)c1 | 52* | -19 | -13 | 0 | 0
Nc1ncnc2oc(-c3ccco3)c(-c3ccco3)c12 | 52* | 4 | -35 | -15 | 1
SMILES | L major viab | S1P4 antagonist | S1P3 antag | MDM2 E3 inh | S1P4 agonist
O=C(Nc1ccc2nc(-c3cccs3)c(-c3cccs3)nc2c1)NC1CC1 | 64* | 0 | x | -18 | 5
COc1cccc(-c2cc3nc4c(c(NCC(C)(C)CN(C)C)n3n2)CCCC4)c1 | 77* | 6 | 9 | -40 | 0
COc1ccc(CCNC(=O)c2cc(-c3cc(C)ccc3O)n[nH]2)cc1OC | 89* | -3 | x | x | 1
Cn1c(Cn2cnc([N+](=O)[O-])n2)nnc1SCC(=O)Nc1cccc(Cl)c1 | -1 | -14 | 11 | -15 | -1
CN(/C=C/c1c([N+](=O)[O-])c(=O)n(C)c(=O)n1C)c1ccccc1 | 20 | 6 | -7 | -2 | 2
Cc1ccc(/C([O-])=C(/C(=S)Nc2ccc(SC(F)F)cc2)[n+]2ccccc2)cc1[N+](=O)[O-] | 29 | -22 | 0 | -18 | 0
CC(=O)C1=C(c2ccccc2)NC(=O)NC1c1ccccc1OCC#N (stereo unspecified) | -3 | -5 | 6 | -10 | -1
Cc1c(Cl)cccc1NC(=S)N(Cc1cccnc1)Cc1ccccc1Cl | 95* | 5 | 0 | 3 | 2
Cc1ccc(S(=O)(=O)CCC(=O)NCc2ccccc2)cc1 | 57* | -14 | -2 | -14 | 0
Cc1cc2nc(C(C)(C)C)cc(N)n2n1 | 6 | -9 | -20 | -1 | 2
CCC(=O)Nc1nc(-c2cc([N+](=O)[O-])cs2)cs1 | 90* | 8 | -4 | -16 | -2
O=C(Nc1ccccc1NC(=O)c1ccco1)c1ccco1 | 33 | 0 | 69* | -13 | 1
COCCN(C(=S)Nc1ccccc1OC)C(C)c1cccs1 (stereo unspecified) | -1 | 0 | 13 | -7 | -2
COc1ccc(C2N(S(=O)(=O)c3ccccc3)CCN2S(=O)(=O)c2ccc(C)cc2)cc1 (stereo unspecified) | 100* | 12 | x | -13 | -1
COc1ccccc1/C=C/C(=O)NCC(=O)N/N=C/c1cc(Br)ccc1OC | -9 | -15 | x | 9 | 0
N#CCCn1nc(-c2ccccc2)cc1Nc1ccccc1NC(=O)C(F)(F)F | 14 | -12 | -15 | -9 | 2
N#CCCCN1C(=O)C(=C(C#N)C#N)c2ccccc21 | -8 | -6 | -6 | 3 | 2
CC(=O)c1cc(-c2ccccc2)n(CCC(=O)NC(C)(C)C)c1C | -2 | -15 | -12 | -19 | -2
CCOC(=O)N1CCC(n2c(SCC(=O)N3CCCC3)nc3ccccc3c2=O)CC1 | 1 | -19 | x | 11 | 2
Cc1ccc2nc3c(cc(S(=O)(=O)c4ccccc4)c(=N)n3Cc3ccco3)c(=O)n2c1 | 81* | -5 | -3 | 7 | 1
Cn1cc(C(=O)N/N=C/C(Br)=C\c2ccccc2)ccc1=O | 80* | -8 | x | -8 | -1
CC(C)(C)NC(=S)Nc1ccc(Nc2ccccc2)cc1 | 61* | 3 | x | -7 | -1
O=C(O)CCC(=O)Nc1nc2nccc(-c3ccccc3)n2n1 | x | 8 | -1 | 5 | 0
Clc1ccc(CN2C3=NCCCN3c3ccccc32)cc1Cl | 51* | 1 | 0 | -19 | 3
COc1ccc(C/C(N)=N/OC(=O)c2cccc([N+](=O)[O-])c2)cc1 | 63* | -7 | 4 | 0 | 1
COc1ccc(/C=N/NC(=O)CCSc2nc3ccccc3s2)cc1OC | 13 | -5 | -5 | -14 | 0

Assay outcomes from PubChem.
